According to publication PMC7993274 (Clinical and Translational Science, 2020):
“Also recorded” adds a separate entry of the source.

What was measured:
[1] = system: MATE1; details: cited from earlier work
[2] = rats, preclinical studies; cited from earlier work
[3] = Plasma PK, multiple ascending dose; assay type: in vivo, human; details: for AUCτ (dn) / Cmax (dn): dose normalized; for AUCτ (dn) / Cmax (dn) / AUCτ / Cmax: geometric mean (CV %); for Tmax: median (range); for t1/2: arithmetic mean (SD)
[4] = Plasma PK, single ascending dose; assay type: in vivo, human; details: for t1/2: arithmetic mean (SD); for AUCinf (dn) / Cmax (dn): dose normalized; for AUCinf (dn) / Cmax (dn) / AUCinf / Cmax: geometric mean (CV %); for Tmax: median (range)
In short: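 Healthy volunteers were randomized 3:1 to test compound or placebo, given as a single oral dose of 3–1,600 mg (tablets; suspension for 3 mg) after an overnight fast of ≥8 h. Plasma was sampled predose and at 0.5–72 h. Assay LLOQ was 1 ng/mL. Parameters came from noncompartmental analysis, were dose-normalized to 1 mg, and were reported as geometric mean (CV), with Tmax excepted.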

[5] = system: MATE2; details: cited from earlier work
[6] = background statement, no reference given; cited from earlier work
[7] = system: OATP1B1; details: cited from earlier work
[8] = system: CYP3A4; experiment: 6‐beta‐hydroxycortisol/cortisol ratio; assay type: in vivo, human; details: participants receiving PF‐06826647
[9] = system: MRP1; details: cited from earlier work
[10] = MAD day 1 fed Japanese cohort 400 mg q.d.
[11] = MAD day 10 fed Japanese cohort 400 mg q.d.
[12] = SAD 1,600 mg single dose fasted

- dose proportionality of AUCτ and Cmax ([3]; MAD 30–400 mg q.d.): less‐than‐dose‐proportional
- dose proportionality of AUCτ and Cmax ([3]; MAD 400–1,200 mg q.d.): dose‐proportional
- AUCτ (dn) ([3]; MAD day 1 fed 30 mg q.d.): 22.1 (25) ng.hour/mL/mg
- Cmax (dn) ([3]; MAD day 1 fed 30 mg q.d.): 2.8 (24) ng/mL/mg
- AUCτ ([3]; MAD day 1 fed 30 mg q.d.): 662.8 (25) ng.hour/mL
- Cmax ([3]; MAD day 1 fed 30 mg q.d.): 83.5 (24) ng/mL
- Tmax ([3]; MAD day 1 fed 30 mg q.d.): 3.0 (2.0–6.0) hour
- AUCτ (dn) ([3]; MAD day 1 fed 100 mg q.d.): 18.0 (23) ng.hour/mL/mg
- Cmax (dn) ([3]; MAD day 1 fed 100 mg q.d.): 2.7 (20) ng/mL/mg
- AUCτ ([3]; MAD day 1 fed 100 mg q.d.): 1,803.0 (23) ng.hour/mL
- Cmax ([3]; MAD day 1 fed 100 mg q.d.): 267.2 (20) ng/mL
- Tmax ([3]; MAD day 1 fed 100 mg q.d.): 4.0 (1.0–4.0) hour
- AUCτ ([3]; MAD day 1 fed 200 mg b.i.d., tau = 12 hours): 1,646.0 (70) ng.hour/mL
- Cmax (dn) ([3]; MAD day 1 fed 200 mg b.i.d.): 1.5 (67) ng/mL/mg
- Cmax ([3]; MAD day 1 fed 200 mg b.i.d.): 289.8 (67) ng/mL
- Tmax ([3]; MAD day 1 fed 200 mg b.i.d.): 4.0 (2.0–6.0) hour
- AUCτ (dn) ([3]; MAD day 1 fed 400 mg q.d.): 11.1 (67) ng.hour/mL/mg
- Cmax (dn) ([3]; MAD day 1 fed 400 mg q.d.): 1.5 (33) ng/mL/mg
- AUCτ ([3]; MAD day 1 fed 400 mg q.d.): 4,424.0 (67) ng.hour/mL
- Cmax ([3]; MAD day 1 fed 400 mg q.d.): 585.9 (33) ng/mL
- Tmax ([3]; MAD day 1 fed 400 mg q.d.): 3.0 (2.0–6.0) hour
- AUCτ (dn) ([3]; MAD day 1 fed 1,200 mg q.d.): 14.2 (20) ng.hour/mL/mg
- Cmax (dn) ([3]; MAD day 1 fed 1,200 mg q.d.): 1.7 (10) ng/mL/mg
- AUCτ ([3]; MAD day 1 fed 1,200 mg q.d.): 17,090.0 (20) ng.hour/mL
- Cmax ([3]; MAD day 1 fed 1,200 mg q.d.): 2,023.0 (10) ng/mL
- Tmax ([3]; MAD day 1 fed 1,200 mg q.d.): 2.0 (2.0–4.0) hour
- AUCτ [3, 10]: 6,038.0 (29) ng.hour/mL
- Cmax [3, 10]: 695.5 (19) ng/mL
- Tmax [3, 10]: 4.0 (2.0–4.0) hour
- median Tmax ([3]; MAD day 10, standard meal, all doses (30–1,200 mg)): 4 h
- t1/2 ([3]; MAD day 10 fed 30 mg q.d.): 8.8 (5.8) hour
- AUCτ (dn) ([3]; MAD day 10 fed 30 mg q.d.): 25.1 (32) ng.hour/mL/mg
- Cmax (dn) ([3]; MAD day 10 fed 30 mg q.d.): 2.8 (27) ng/mL/mg
- AUCτ ([3]; MAD day 10 fed 30 mg q.d.): 752.9 (32) ng.hour/mL
- Cmax ([3]; MAD day 10 fed 30 mg q.d.): 85.3 (27) ng/mL
- Tmax ([3]; MAD day 10 fed 30 mg q.d.): 4.0 (4.0–6.0) hour
- t1/2 ([3]; MAD day 10 fed 100 mg q.d.): 12.7 (12.7) hour
- AUCτ (dn) ([3]; MAD day 10 fed 100 mg q.d.): 19.5 (33) ng.hour/mL/mg
- Cmax (dn) ([3]; MAD day 10 fed 100 mg q.d.): 2.6 (30) ng/mL/mg
- AUCτ ([3]; MAD day 10 fed 100 mg q.d.): 1,952.0 (33) ng.hour/mL
- Cmax ([3]; MAD day 10 fed 100 mg q.d.): 263.2 (30) ng/mL
- Tmax ([3]; MAD day 10 fed 100 mg q.d.): 4.0 (2.0–4.0) hour
- AUCτ ([3]; MAD day 10 fed 200 mg b.i.d., tau = 12 hours): 2,010.0 (49) ng.hour/mL
- t1/2 ([3]; MAD day 10 fed 200 mg b.i.d.): 26.9 (8.1) hour
- Cmax (dn) ([3]; MAD day 10 fed 200 mg b.i.d.): 1.7 (46) ng/mL/mg
- Cmax ([3]; MAD day 10 fed 200 mg b.i.d.): 339.5 (46) ng/mL
- Tmax ([3]; MAD day 10 fed 200 mg b.i.d.): 4.0 (2.0–4.0) hour
- t1/2 ([3]; MAD day 10 fed 400 mg q.d.): 7.5 (2.6) hour
- AUCτ (dn) ([3]; MAD day 10 fed 400 mg q.d.): 13.6 (57) ng.hour/mL/mg
- Cmax (dn) ([3]; MAD day 10 fed 400 mg q.d.): 1.7 (37) ng/mL/mg
- AUCτ ([3]; MAD day 10 fed 400 mg q.d.): 5,420.0 (57) ng.hour/mL
- Cmax ([3]; MAD day 10 fed 400 mg q.d.): 667.3 (37) ng/mL
- Tmax ([3]; MAD day 10 fed 400 mg q.d.): 4.0 (2.0–6.0) hour
- t1/2 ([3]; MAD day 10 fed 1,200 mg q.d.): 34.3 (21.9) hour
- AUCτ (dn) ([3]; MAD day 10 fed 1,200 mg q.d.): 12.4 (31) ng.hour/mL/mg
- Cmax (dn) ([3]; MAD day 10 fed 1,200 mg q.d.): 1.5 (21) ng/mL/mg
- AUCτ ([3]; MAD day 10 fed 1,200 mg q.d.): 14,890.0 (31) ng.hour/mL
- Cmax ([3]; MAD day 10 fed 1,200 mg q.d.): 1,855.0 (21) ng/mL
- Tmax ([3]; MAD day 10 fed 1,200 mg q.d.): 4.0 (2.0–4.0) hour
- t1/2 [3, 11]: 7.4 (4.8) hour
- AUCτ [3, 11]: 7,194.0 (20) ng.hour/mL
- Cmax [3, 11]: 887.0 (11) ng/mL
- Tmax [3, 11]: 4.0 (2.0–6.0) hour
- plasma accumulation ([3]; after multiple dosing, q.d. and b.i.d.): < 1.5 fold
- steady‐state reached by ([3]; both q.d. and b.i.d. dosing): ≤ 2 days
- t1/2 ([4]; SAD 3 mg single dose fasted): 3.6 (1.3) hour
- AUCinf (dn) ([4]; SAD 3 mg single dose fasted): 15.9 (59) ng.hour/mL/mg
- Cmax (dn) ([4]; SAD 3 mg single dose fasted): 2.6 (38) ng/mL/mg
- AUCinf ([4]; SAD 3 mg single dose fasted): 47.6 (59) ng.hour/mL
- Cmax ([4]; SAD 3 mg single dose fasted): 7.8 (38) ng/mL
- Tmax ([4]; SAD 3 mg single dose fasted): 2.0 (1.0–2.0) hour
- t1/2 ([4]; SAD 10 mg single dose fasted): 6.0 (1.9) hour
- AUCinf (dn) ([4]; SAD 10 mg single dose fasted): 36.9 (67) ng.hour/mL/mg
- Cmax (dn) ([4]; SAD 10 mg single dose fasted): 4.7 (35) ng/mL/mg
- AUCinf ([4]; SAD 10 mg single dose fasted): 369.3 (67) ng.hour/mL
- Cmax ([4]; SAD 10 mg single dose fasted): 47.1 (35) ng/mL
- Tmax ([4]; SAD 10 mg single dose fasted): 2.0 (1.0–4.0) hour
- t1/2 ([4]; SAD 30 mg single dose fasted): 19.7 (9.5) hour
- AUCinf (dn) ([4]; SAD 30 mg single dose fasted): 28.3 (41) ng.hour/mL/mg
- Cmax (dn) ([4]; SAD 30 mg single dose fasted): 2.6 (34) ng/mL/mg
- AUCinf ([4]; SAD 30 mg single dose fasted): 848.4 (40) ng.hour/mL
- Cmax ([4]; SAD 30 mg single dose fasted): 77.9 (34) ng/mL
- Tmax ([4]; SAD 30 mg single dose fasted): 2.0 (1.0–4.0) hour
- t1/2 ([4]; SAD 100 mg single dose fasted): 38.8 (36.0) hour
- AUCinf (dn) ([4]; SAD 100 mg single dose fasted): 15.8 (42) ng.hour/mL/mg
- Cmax (dn) ([4]; SAD 100 mg single dose fasted): 1.7 (55) ng/mL/mg
- AUCinf ([4]; SAD 100 mg single dose fasted): 1,582.0 (42) ng.hour/mL
- Cmax ([4]; SAD 100 mg single dose fasted): 166.8 (55) ng/mL
- Tmax ([4]; SAD 100 mg single dose fasted): 2.0 (2.0–6.0) hour
- t1/2 ([4]; SAD 400 mg single dose fasted): 16.3 (9.3) hour
- AUCinf (dn) ([4]; SAD 400 mg single dose fasted): 7.6 (65) ng.hour/mL/mg
- Cmax (dn) ([4]; SAD 400 mg single dose fasted): 1.0 (62) ng/mL/mg
- AUCinf ([4]; SAD 400 mg single dose fasted): 3,056.0 (65) ng.hour/mL
- Cmax ([4]; SAD 400 mg single dose fasted): 404.8 (62) ng/mL
- Tmax ([4]; SAD 400 mg single dose fasted): 2.0 (0.5–4.0) hour
- t1/2 [4, 12]: 22.2 (24.6) hour
- AUCinf (dn) [4, 12]: 7.4 (25) ng.hour/mL/mg
- Cmax (dn) [4, 12]: 0.8 (25) ng/mL/mg
- AUCinf [4, 12]: 11,790.0 (25) ng.hour/mL
- Cmax [4, 12]: 1,218.0 (25) ng/mL
- Tmax [4, 12]: 2.0 (0.5–4.0) hour
- dose proportionality of AUCinf and Cmax ([4]; SAD doses of 3–10 mg): greater than dose‐proportional
- dose proportionality of AUCinf and Cmax ([4]; SAD doses of 10–400 mg): less than dose‐proportional
- dose proportionality of AUCinf and Cmax ([4]; SAD doses of 400–1,600 mg): dose‐proportional
- median Tmax ([4]; fasted state, SAD, overall): 2 h
- 6‐beta‐hydroxycortisol/cortisol ratio [8]: no clinically meaningful alteration
SMILES: Cn1cc(-c2cn3nccc3c(-c3cnn([C@]4(CC#N)C[C@@H](C#N)C4)c3)n2)cn1 [PF‐06826647]
- inhibition of transporter protein MATE1 [1]: minimal inhibition
- drug clearance via renal and biliary excretion [2]: limited drug clearance via renal and biliary excretion
- inhibition of transporter protein MATE2 [5]: MATE2 inhibition; also recorded: inhibitor of the MATE2 renal transporter
- cellular permeability [6]: ~ 17 × 10^‐6 cm/s
- inhibition of transporter protein OATP1B1 [7]: minimal inhibition
- inhibition of transporter protein MRP1 [9]: minimal inhibition
